From ChEMBL document CHEMBL5236602, “Synthesis and Characterization of NUC-7738, an Aryloxy Phosphoramidate of 3'-Deoxyadenosine, as a Potential Anticancer Agent” (J Med Chem, 2022)
The source made the active and inactive calls. The rule behind the calls is not given here.

What was measured:
[1] = system: MV4-11; test: Cytotoxicity against human MV4-11 cells assessed as maximum cell growth inhibition incubated for 72 hrs by MTS assay relative to control; type: functional
Procedure, shortened: (§1)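 Cells from the 20-line panel were seeded the day before dosing, then exposed to compound for 72 h. MTS was added, followed by 4 h at 37 °C, and absorbance was read. Nine serial 3.16-fold dilutions were tested, top 198 μM, in duplicate. MI% is the maximum inhibitory effect across the tested concentration range.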

[2] = system: CCRF-CEM; test: Cytotoxicity against human CCRF-CEM cells assessed as cell death incubated for 72 hrs by MTS assay; type: functional; details: read-out: LC50 (the source's name)
Procedure, shortened: (§2)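 Contracted MTS assay. Cells seeded the day before treatment and exposed 72 h to nine serial concentrations (3.16-fold steps, top 198 μM), tested in duplicate. MTS added, then 4 h at 37 °C and absorbance read. LC50 is the concentration killing 50% of cells. MI% is the maximum inhibition over the tested range.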

[3] = system: CCRF-CEM; test: Cytotoxicity against human CCRF-CEM cells assessed as maximum cell growth inhibition incubated for 72 hrs by MTS assay relative to control; type: functional; procedure, shortened: as §1
[4] = system: HL-60; test: Cytotoxicity against human HL-60 cells assessed as cell death incubated for 72 hrs by MTS assay; type: functional; details: read-out: LC50 (the source's name); procedure, shortened: as §2
[5] = system: HL-60; test: Cytotoxicity against human HL-60 cells assessed as maximum cell growth inhibition incubated for 72 hrs by MTS assay relative to control; type: functional; procedure, shortened: as §1
[6] = system: KG-1; test: Cytotoxicity against human KG-1 cells assessed as cell death incubated for 72 hrs by MTS assay; type: functional; procedure, shortened: as §2
[7] = system: KG-1; test: Cytotoxicity against human KG-1 cells assessed as maximum cell growth inhibition incubated for 72 hrs by MTS assay relative to control; type: functional; procedure, shortened: as §1
[8] = system: MOLT-4; test: Cytotoxicity against human MOLT-4 cells assessed as cell death incubated for 72 hrs by MTS assay; type: functional; details: read-out: LC50 (the source's name); procedure, shortened: as §2
[9] = system: MOLT-4; test: Cytotoxicity against human MOLT-4 cells assessed as maximum cell growth inhibition incubated for 72 hrs by MTS assay relative to control; type: functional; procedure, shortened: as §1
[10] = system: K562; test: Cytotoxicity against human K562 cells assessed as cell death incubated for 72 hrs by MTS assay; type: functional; details: read-out: LC50 (the source's name); procedure, shortened: as §2
[11] = system: K562; test: Cytotoxicity against human K562 cells assessed as maximum cell growth inhibition incubated for 72 hrs by MTS assay relative to control; type: functional; procedure, shortened: as §1
[12] = system: HepG2; test: Cytotoxicity against human HepG2 cells assessed as cell death incubated for 72 hrs by MTS assay; type: functional; details: read-out: LC50 (the source's name); procedure, shortened: as §2
[13] = system: HepG2; test: Cytotoxicity against human HepG2 cells assessed as maximum cell growth inhibition incubated for 72 hrs by MTS assay relative to control; type: functional; procedure, shortened: as §1
[14] = system: MCF7; test: Cytotoxicity against human MCF7 cells assessed as cell death incubated for 72 hrs by MTS assay; type: functional; details: read-out: LC50 (the source's name); procedure, shortened: as §2
[15] = system: MCF7; test: Cytotoxicity against human MCF7 cells assessed as maximum cell growth inhibition incubated for 72 hrs by MTS assay relative to control; type: functional; procedure, shortened: as §1
[16] = Prodrug conversion in human CCRF-CEM cells assessed as fold increase in 3'-dATP level at 50 uM incubated for 2 hrs by LC-MS/MS analysis relative to 3'-Deoxyadenosine; type: ADME, cell-based
[17] = Prodrug conversion in human K562 cells assessed as fold increase in 3'-dATP level at 50 uM incubated for 2 hrs by LC-MS/MS analysis relative to 3'-Deoxyadenosine; type: ADME, cell-based; details: k562, 2 h
[18] = Prodrug conversion in human HL-60 cells assessed as fold increase in 3'-dATP level at 50 uM incubated for 2 hrs by LC-MS/MS analysis relative to 3'-Deoxyadenosine; type: ADME, cell-based; details: hl-60, 2 h
[19] = Prodrug conversion in human RL cells assessed as fold increase in 3'-dATP level at 50 uM incubated for 2 hrs by LC-MS/MS analysis relative to 3'-Deoxyadenosine; type: ADME, cell-based
[20] = biological target: T1, Adenosine deaminase (Bos taurus, UniProt P56658); test: Metabolic stability assessed as bovine recombinant adenosine deaminase-mediated 3'-deoxyinosine metabolite formation by measuring shift in maximum absorption at 62.5 uM measured after 2 mins by UV absorption spectra based analysis; type: ADME; details: cattle
Procedure, shortened: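 Bovine recombinant ADA suspension was diluted in phosphate buffer, pH 7.4, and filtered at 0.2 μm. Substrate at 62.5 μM was added to 17 μL of the ADA solution. UV spectra were scanned at 220–350 nm, 2 nm resolution, every 0.1 min for 10 min to 12 h, with an ADA-only blank subtracted. The read-out is the shift of the 265 nm maximum.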

[21] = Stability in human plasma assessed as reduction in parent compound concentration at 20 uM measured after 4 hrs by UPLC-MS/MS analysis; type: ADME, cell-free
Procedure, shortened: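 Human plasma, with or without 1 μM EHNA as ADA inhibitor, was spiked with 20 μM compound at 37 °C/5% CO2. Samples were quenched in methanol, 1:3 sample:methanol, kept 30 min on ice and centrifuged. The supernatant was dried, reconstituted in 10% acetonitrile and quantified by UPLC-MS/MS over time.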

[22] = system: Leukemic stem cell; test: Cytotoxicity against human leukemic stem cells (Lin-/CD34+/CD38-/CD123+) in myeloid leukemia cell line KG-1a assessed as reduction in LSC population at >1 uM incubated for 72 hrs
[23] = biological target: T1, Adenosine deaminase; test: Metabolic stability assessed as bovine recombinant adenosine deaminase-mediated 3'-deoxyinosine metabolite formation by measuring shift in maximum absorption at 62.5 uM measured upto 2 hrs by UV absorption spectra based analysis; type: ADME; details: cattle
[24] = system: RL; test: Potency index, ratio of 3'-Deoxyadenosine LC50 to test compound LC50 for cytotoxicity against human RL cells assessed as cell death incubated for 72 hrs by MTS assay; type: functional
[25] = system: HL-60; test: Potency index, ratio of 3'-Deoxyadenosine LC50 to test compound LC50 for cytotoxicity against human HL-60 cells assessed as cell death incubated for 72 hrs by MTS assay; type: functional
[26] = system: K562; test: Potency index, ratio of 3'-Deoxyadenosine LC50 to test compound LC50 for cytotoxicity against human K562 cells assessed as cell death incubated for 72 hrs by MTS assay; type: functional
[27] = system: Jurkat; test: Potency index, ratio of 3'-Deoxyadenosine LC50 to test compound LC50 for cytotoxicity against human Jurkat cells assessed as cell death incubated for 72 hrs by MTS assay; type: functional
[28] = system: CCRF-CEM; test: Potency index, ratio of 3'-Deoxyadenosine LC50 to test compound LC50 for cytotoxicity against human CCRF-CEM cells assessed as cell death incubated for 72 hrs by MTS assay; type: functional
[29] = system: CCRF-CEM; test: Cytotoxicity against deoxynucleotidyl transferase-positive human CCRF-CEM cells assessed as cell death preincubated with adenosine deaminase inhibitor, EHNA for 5 mins followed by compound addition and […]; type: functional, cell-based
[30] = system: RL; test: Cytotoxicity against deoxynucleotidyl transferase-negative human RL cells assessed as cell death preincubated with adenosine deaminase inhibitor, EHNA for 5 mins followed by compound addition and […]; type: functional, cell-based
[31] = system: RL; test: Cytotoxicity against deoxynucleotidyl transferase-negative human RL cells assessed as cell death preincubated with adenosine kinase inhibitor, A-134974 for 5 mins followed by compound addition and […]; type: functional, cell-based
[32] = Prodrug activation assessed as Saccharomyces cerevisiae carboxypeptidase Y-mediated (2R)-2-(((((2S,4R,5R)-5-(6-amino-9H-purin-9-yl)-4-hydroxytetrahydrofuran-2-yl)methoxy)(hydroxy)phosphoryl)amino)propanoic acid formation at 5 mg measured over 1 hr by 31P-NMR analysis
Procedure, shortened: (§3)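 Prodrug (5 mg) in acetone-d6 with trizma buffer pH 7.6, with a t = 0 31P NMR (202 MHz) reference taken first. Carboxypeptidase Y stock (50 units/mL in trizma pH 7.6) added. 31P NMR spectra recorded over time to follow intermediate and aminoacyl phosphoramidate signals.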

[33] = Prodrug activation assessed as Saccharomyces cerevisiae carboxypeptidase Y-mediated (2R)-2-(((((2S,4R,5R)-5-(6-amino-9H-purin-9-yl)-4-hydroxytetrahydrofuran-2-yl)methoxy)(phenoxy)phosphoryl)amino)propanoic acid formation at 5 mg measured for 4 mins by 31P-NMR analysis; procedure, shortened: as §3
[34] = Stability in human plasma assessed as reduction in parent compound concentration at 20 uM measured upto 4 hrs by UPLC-MS/MS analysis; type: ADME, cell-free
[35] = Stability in human plasma assessed as reduction in parent compound concentration at 20 uM incubated for 4 hrs in presence of adenosine deaminase inhibitor, EHNA by UPLC-MS/MS analysis; type: ADME, cell-free
[36] = Drug concentration in mouse plasma at 20 uM measured after 30 sec by UPLC-MS/MS analysis; type: ADME, cell-free
[37] = Drug concentration in human plasma at 20 uM measured after 30 sec by UPLC-MS/MS analysis; type: ADME, cell-free
[38] = Drug metabolism in mouse plasma assessed as metabolite formation by measuring reduction in parent compound concentration at 20 uM incubated for 24 hrs in presence of adenosine deaminase inhibitor, EHNA by UPLC/MS/MS analysis; type: ADME, cell-free
[39] = system: Leukemic stem cell; test: Cytotoxicity against human leukemic stem cells (Lin-/CD34+/CD38-/CD123+) in myeloid leukemia cell line KG-1a assessed as preferential cell killing incubated for 72 hrs

T1 sequence (P56658 whole entry): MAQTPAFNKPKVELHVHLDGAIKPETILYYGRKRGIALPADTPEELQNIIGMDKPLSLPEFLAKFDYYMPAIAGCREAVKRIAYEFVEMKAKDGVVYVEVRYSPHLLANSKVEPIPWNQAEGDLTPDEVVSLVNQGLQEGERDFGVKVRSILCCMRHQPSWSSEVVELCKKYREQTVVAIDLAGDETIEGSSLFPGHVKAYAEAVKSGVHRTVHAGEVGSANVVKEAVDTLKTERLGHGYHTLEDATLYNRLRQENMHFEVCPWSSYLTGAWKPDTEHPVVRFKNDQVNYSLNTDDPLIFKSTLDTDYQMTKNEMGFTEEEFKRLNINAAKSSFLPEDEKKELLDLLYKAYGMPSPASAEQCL

`C[C@H](N[P@](=O)(OC[C@@H]1C[C@@H](O)[C@H](n2cnc3c(N)ncnc32)O1)Oc1ccccc1)C(=O)OCc1ccccc1` showed an Imax [1] of 100%.

For `Nc1ncnc2c1ncn2[C@@H]1O[C@H](COP(=O)(NCC(=O)OCc2ccccc2)Oc2ccccc2)C[C@H]1O` (some centres not stated), the CC50 [2] was 14.9 µM, the Imax [3] was 94% and the CC50 [4] was 45.2 µM. For the same molecule, the Imax [5] was 82%, the LC50 [6] was 136.56 µM and the Imax [7] was 65%. It also gave a CC50 [8] of 3.55 µM, an Imax [9] of 93% and a CC50 [10] of 15.4 µM. It also gave an Imax [11] of 92%, a CC50 [12] of 142 µM and an Imax [13] of 59%. For the same molecule, the CC50 [14] was 15.5 µM and the Imax [15] was 87%.

For `C[C@H](N[P@@](=O)(OC[C@@H]1C[C@@H](O)[C@H](n2cnc3c(N)ncnc32)O1)Oc1ccccc1)C(=O)OCc1ccccc1`, the Imax [7] was 90%.

For `CCOC(=O)CCc1ccccc1OP(=O)(N[C@@H](C)C(=O)OCc1ccccc1)OC[C@@H]1C[C@@H](O)[C@H](n2cnc3c(N)ncnc32)O1` (some centres not stated), the Imax [7] was 69%, the “fold change (FC)” value [16] was 2 and the “fold change (FC)” value [17] was 2. For the same molecule, the “fold change (FC)” value [18] was 2 and the “fold change (FC)” value [19] was 2.

`CC(=O)O[C@H]1C(=O)[C@@]2(C)[C@H]([C@H](OC(=O)c3ccccc3)[C@]3(O)C[C@H](OC(=O)[C@H](O)[C@@H](NC(=O)c4ccccc4)c4ccccc4)C(C)=C1C3(C)C)[C@]1(OC(C)=O)CO[C@@H]1C[C@@H]2O` [PACLITAXEL] gave an Imax [7] of 89%.

In the case of `Nc1ncnc2c1ncn2[C@@H]1O[C@H](CO)C[C@H]1O` [CORDYCEPIN], the Stability [20] is reported as “Unstable”, the Stability [21] is reported as “Unstable” and the Activity [22] is reported as “Active”.

With `C[C@H](NP(=O)(OC[C@@H]1C[C@@H](O)[C@H](n2cnc3c(N)ncnc32)O1)Oc1ccccc1)C(=O)OCc1ccccc1` (some centres not stated) [FOSDESDENOSINE SIPALABENAMIDE] the Stability [23] was “Stable”, the RatioLC50 [24] was 3 and the RatioLC50 [25] was 3. It also gave a RatioLC50 [26] of 3, a RatioLC50 [27] of 200 and a RatioLC50 [28] of 3. For the same molecule, the “fold change (FC)” value [16] was 3, the “fold change (FC)” value [17] was 3 and the “fold change (FC)” value [18] was 3. For the same molecule, the “fold change (FC)” value [19] was 3, the Activity [29] was “Active” and the Activity [30] was “Active”. The Activity [31] was “Active”, the Drug metabolism [32] was “Metabolite_Detected” and the Drug metabolism [33] was “Metabolite_Detected”. The Stability [34] was “Stable”, the Stability [35] was “Stable” and the concentration at 0.5 min, 20 µM [36] was 0.5 ng/mL. The concentration at 0.5 min, 20 µM [37] was 10000 ng/mL, the Drug metabolism [38] was “Metabolite_Detected” and the Activity [39] was “Active”. The Activity [22] was “Active”.
